Experimental data taken from ChEMBL document CHEMBL4033785, “Increased Potency and Selectivity for Group III Metabotropic Glutamate Receptor Agonists Binding at Dual sites” (J Med Chem, 2018).
pEC50: −log10 of the molar value. Active and inactive are the calls of the source. The rule behind the calls is not given here.

Key:
[1] = target: T1, Metabotropic glutamate receptor 4 (Homo sapiens, UniProt Q14833); test: Agonist activity at mGlu4 (unknown origin) expressed in HEK293 cells coexpressing chimeric Gq/i protein assessed as increase in intracellular calcium accumulation at 300 uM by Fluo-4 AM dye based fluorescence assay; type: functional, cell-based
T1 sequence (Q14833 whole entry): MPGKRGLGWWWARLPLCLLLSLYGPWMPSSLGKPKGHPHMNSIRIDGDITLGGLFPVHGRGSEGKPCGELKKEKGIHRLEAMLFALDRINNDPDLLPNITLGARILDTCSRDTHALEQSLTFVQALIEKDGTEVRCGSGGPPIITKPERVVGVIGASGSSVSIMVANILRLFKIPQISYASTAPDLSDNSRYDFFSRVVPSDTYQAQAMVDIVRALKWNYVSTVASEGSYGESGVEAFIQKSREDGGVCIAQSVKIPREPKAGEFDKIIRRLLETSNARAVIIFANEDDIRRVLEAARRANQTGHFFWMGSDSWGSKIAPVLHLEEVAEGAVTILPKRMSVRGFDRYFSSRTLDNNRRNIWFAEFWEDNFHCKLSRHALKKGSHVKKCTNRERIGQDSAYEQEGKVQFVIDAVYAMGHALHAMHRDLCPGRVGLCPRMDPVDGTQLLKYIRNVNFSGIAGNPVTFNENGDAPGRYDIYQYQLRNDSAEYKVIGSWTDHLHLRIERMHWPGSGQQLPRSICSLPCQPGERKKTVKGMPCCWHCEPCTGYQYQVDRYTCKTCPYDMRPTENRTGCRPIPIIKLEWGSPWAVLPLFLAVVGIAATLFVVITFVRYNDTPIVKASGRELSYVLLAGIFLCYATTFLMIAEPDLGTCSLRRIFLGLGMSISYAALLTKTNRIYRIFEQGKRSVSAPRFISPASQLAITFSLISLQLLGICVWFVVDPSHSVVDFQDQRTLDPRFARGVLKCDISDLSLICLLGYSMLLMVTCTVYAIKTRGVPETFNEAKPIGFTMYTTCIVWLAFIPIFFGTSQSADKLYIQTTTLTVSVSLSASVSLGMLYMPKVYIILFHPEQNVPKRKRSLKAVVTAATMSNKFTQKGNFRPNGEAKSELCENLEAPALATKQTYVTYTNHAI

[2] = target: T2, Metabotropic glutamate receptor 8 (Homo sapiens, UniProt O00222); test: Agonist activity at mGlu8 (unknown origin) expressed in HEK293 cells coexpressing chimeric Gq/i protein assessed as increase in intracellular calcium accumulation at 300 uM by Fluo-4 AM dye based fluorescence assay; type: functional, cell-based
T2 sequence (O00222 whole entry): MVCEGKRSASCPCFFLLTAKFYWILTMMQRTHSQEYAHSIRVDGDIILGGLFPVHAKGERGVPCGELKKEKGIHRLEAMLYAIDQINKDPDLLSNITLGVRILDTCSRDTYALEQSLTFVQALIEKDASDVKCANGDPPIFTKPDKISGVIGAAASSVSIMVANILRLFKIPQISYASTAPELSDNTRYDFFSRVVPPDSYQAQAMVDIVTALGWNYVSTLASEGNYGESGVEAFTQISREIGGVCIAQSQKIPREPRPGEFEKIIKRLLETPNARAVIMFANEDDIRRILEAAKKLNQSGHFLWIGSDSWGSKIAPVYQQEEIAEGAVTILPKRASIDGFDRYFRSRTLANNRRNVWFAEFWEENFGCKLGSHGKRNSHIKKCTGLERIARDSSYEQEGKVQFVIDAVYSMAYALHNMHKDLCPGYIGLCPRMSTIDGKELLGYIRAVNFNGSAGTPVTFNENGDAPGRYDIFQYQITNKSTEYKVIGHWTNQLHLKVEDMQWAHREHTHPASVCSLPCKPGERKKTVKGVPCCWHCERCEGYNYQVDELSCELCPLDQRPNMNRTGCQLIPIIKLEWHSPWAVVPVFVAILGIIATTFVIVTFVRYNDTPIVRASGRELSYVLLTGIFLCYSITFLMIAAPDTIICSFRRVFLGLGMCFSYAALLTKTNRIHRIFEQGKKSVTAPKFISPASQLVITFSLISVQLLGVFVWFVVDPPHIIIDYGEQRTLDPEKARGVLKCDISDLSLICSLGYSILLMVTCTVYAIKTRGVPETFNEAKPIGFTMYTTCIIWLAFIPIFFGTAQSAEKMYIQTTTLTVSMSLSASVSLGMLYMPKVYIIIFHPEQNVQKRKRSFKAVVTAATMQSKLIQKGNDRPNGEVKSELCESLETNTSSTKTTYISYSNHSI

Homo sapiens [3] = species: Homo sapiens; test: (§1) Selectivity ratio of EC50 for mGlu8 (unknown origin) expressed in HEK293 cells coexpressing chimeric Gq/i protein assessed as [3H]inositol phosphate accumulation to EC50 for mGlu4 (unknown origin) expressed in HEK293 cells coexpressing chimeric Gq/i protein assessed as [3H]inositol phosphate accumulation; type: cell-based
Method in brief: (§2)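 Ratio of mGlu8 EC50 to mGlu4 EC50, both from the same functional assay. Both receptors were co-expressed in HEK293 cells with chimeric G-protein and EAAT3 and read by 3H-IP accumulation or by Fluo-4 Ca2+ release.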

[4] = target: T1, Metabotropic glutamate receptor 4; test: Agonist activity at mGlu4 (unknown origin) expressed in HEK293 cells coexpressing chimeric Gq/i protein assessed as increase in intracellular calcium accumulation by Fluo-4 AM dye based fluorescence assay; type: functional, cell-based
Homo sapiens [5] = species: Homo sapiens; test: as §1, with “increase in intracellular calcium” for “[3H]inositol phosphate”; type: cell-based; method in brief: as §2
[6] = target: T3, Metabotropic glutamate receptor 6 (Homo sapiens, UniProt O15303); test: Agonist activity at mGlu6 (unknown origin) expressed in HEK293 cells coexpressing chimeric Gq/i protein assessed as [3H]inositol phosphate accumulation after 30 mins by scintillation and luminescence counting method; type: functional, cell-based
T3 sequence (O15303 whole entry): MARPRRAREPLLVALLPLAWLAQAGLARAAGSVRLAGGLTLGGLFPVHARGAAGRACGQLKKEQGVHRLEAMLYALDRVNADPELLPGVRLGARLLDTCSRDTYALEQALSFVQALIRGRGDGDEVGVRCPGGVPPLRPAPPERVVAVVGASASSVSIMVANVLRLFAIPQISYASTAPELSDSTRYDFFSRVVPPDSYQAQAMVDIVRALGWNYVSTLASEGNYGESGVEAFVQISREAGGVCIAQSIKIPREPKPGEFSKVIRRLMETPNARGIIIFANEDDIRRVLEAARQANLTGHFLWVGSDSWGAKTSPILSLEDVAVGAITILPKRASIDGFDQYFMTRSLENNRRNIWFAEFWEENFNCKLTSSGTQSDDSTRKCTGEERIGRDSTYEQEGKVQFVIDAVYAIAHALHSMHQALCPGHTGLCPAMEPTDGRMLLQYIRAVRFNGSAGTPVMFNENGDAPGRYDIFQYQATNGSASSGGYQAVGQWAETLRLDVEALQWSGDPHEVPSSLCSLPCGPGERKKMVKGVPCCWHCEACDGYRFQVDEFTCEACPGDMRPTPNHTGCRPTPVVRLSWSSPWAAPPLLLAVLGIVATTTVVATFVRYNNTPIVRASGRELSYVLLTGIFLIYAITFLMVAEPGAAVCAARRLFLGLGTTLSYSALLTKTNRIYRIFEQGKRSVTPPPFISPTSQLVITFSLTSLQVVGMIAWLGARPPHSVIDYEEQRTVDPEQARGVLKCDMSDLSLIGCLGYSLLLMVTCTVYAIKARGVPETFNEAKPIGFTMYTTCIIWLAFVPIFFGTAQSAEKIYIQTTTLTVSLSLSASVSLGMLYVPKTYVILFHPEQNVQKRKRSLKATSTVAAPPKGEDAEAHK
Method in brief: (§3)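 Receptor transiently co-expressed in HEK293 cells (electroporation) with chimeric G-protein and glutamate transporter EAAT3. Cells labelled overnight with 3H-myoinositol, stimulated with agonist 30 min, lysed 1 h in cold 0.1 M formic acid. 3H-IP isolated on Dowex ion exchange and counted. IP expressed relative to IP plus membrane radioactivity. Points in triplicate; EC50 from Hill-equation fit.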

[7] = target: T2, Metabotropic glutamate receptor 8; test: Agonist activity at mGlu8 (unknown origin) expressed in HEK293 cells coexpressing chimeric Gq/i protein assessed as increase in intracellular calcium accumulation by Fluo-4 AM dye based fluorescence assay; type: functional, cell-based
[8] = target: T2, Metabotropic glutamate receptor 8; test: Agonist activity at mGlu8 (unknown origin) expressed in HEK293 cells coexpressing chimeric Gq/i protein assessed as [3H]inositol phosphate accumulation after 30 mins by scintillation and luminescence counting method; type: functional, cell-based; method in brief: as §3
[9] = target: T4, Metabotropic glutamate receptor 7 (Homo sapiens, UniProt Q14831); test: Agonist activity at mGlu7 (unknown origin) expressed in HEK293 cells coexpressing chimeric Gq/i protein assessed as [3H]inositol phosphate accumulation at 300 uM after 30 mins by scintillation and luminescence counting method; type: functional, cell-based; method in brief: as §3
T4 sequence (Q14831 whole entry): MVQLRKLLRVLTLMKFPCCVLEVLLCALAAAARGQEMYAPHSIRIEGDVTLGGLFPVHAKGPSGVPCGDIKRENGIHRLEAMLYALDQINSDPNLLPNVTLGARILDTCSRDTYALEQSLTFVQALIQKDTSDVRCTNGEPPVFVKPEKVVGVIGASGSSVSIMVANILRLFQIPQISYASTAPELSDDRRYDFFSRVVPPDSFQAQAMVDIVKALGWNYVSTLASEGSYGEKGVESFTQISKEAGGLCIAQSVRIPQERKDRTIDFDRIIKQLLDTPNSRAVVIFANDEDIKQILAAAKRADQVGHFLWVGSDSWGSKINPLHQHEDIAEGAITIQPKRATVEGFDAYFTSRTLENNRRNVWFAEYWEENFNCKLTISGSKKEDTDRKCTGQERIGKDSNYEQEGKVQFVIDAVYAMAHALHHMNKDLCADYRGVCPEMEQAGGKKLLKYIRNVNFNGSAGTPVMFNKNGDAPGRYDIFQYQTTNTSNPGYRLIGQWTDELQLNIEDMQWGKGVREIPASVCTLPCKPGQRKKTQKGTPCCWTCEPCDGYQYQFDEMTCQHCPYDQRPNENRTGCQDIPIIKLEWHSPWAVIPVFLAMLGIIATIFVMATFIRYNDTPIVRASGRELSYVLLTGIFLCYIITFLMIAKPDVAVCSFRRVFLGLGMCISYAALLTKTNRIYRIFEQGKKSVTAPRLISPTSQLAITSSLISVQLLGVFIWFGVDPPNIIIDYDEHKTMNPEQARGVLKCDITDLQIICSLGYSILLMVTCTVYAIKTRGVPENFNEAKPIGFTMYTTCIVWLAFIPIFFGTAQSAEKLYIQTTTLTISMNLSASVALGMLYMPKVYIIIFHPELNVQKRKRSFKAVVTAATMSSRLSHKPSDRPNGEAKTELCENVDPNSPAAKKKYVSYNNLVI

[10] = target: T3, Metabotropic glutamate receptor 6; test: Agonist activity at mGlu6 (unknown origin) expressed in HEK293 cells coexpressing chimeric Gq/i protein assessed as increase in intracellular calcium accumulation by Fluo-4 AM dye based fluorescence assay; type: functional, cell-based
[11] = target: T4, Metabotropic glutamate receptor 7; test: Agonist activity at mGlu7 (unknown origin) expressed in HEK293 cells coexpressing chimeric Gq/i protein assessed as [3H]inositol phosphate accumulation after 30 mins by scintillation and luminescence counting method; type: functional, cell-based; method in brief: as §3
[12] = target: T4, Metabotropic glutamate receptor 7; test: Agonist activity at mGlu7 (unknown origin) expressed in HEK293 cells coexpressing chimeric Gq/i protein assessed as increase in intracellular calcium accumulation by Fluo-4 AM dye based fluorescence assay; type: functional, cell-based
[13] = target: T5, Metabotropic glutamate receptor 4 (Rattus norvegicus, UniProt P31423); test: Agonist activity at mGlu4 in Wistar rat striatum assessed as decrease in striatal GABAergic inhibitory post-synaptic potential by whole cell patch clamp assay
T5 sequence (P31423 whole entry): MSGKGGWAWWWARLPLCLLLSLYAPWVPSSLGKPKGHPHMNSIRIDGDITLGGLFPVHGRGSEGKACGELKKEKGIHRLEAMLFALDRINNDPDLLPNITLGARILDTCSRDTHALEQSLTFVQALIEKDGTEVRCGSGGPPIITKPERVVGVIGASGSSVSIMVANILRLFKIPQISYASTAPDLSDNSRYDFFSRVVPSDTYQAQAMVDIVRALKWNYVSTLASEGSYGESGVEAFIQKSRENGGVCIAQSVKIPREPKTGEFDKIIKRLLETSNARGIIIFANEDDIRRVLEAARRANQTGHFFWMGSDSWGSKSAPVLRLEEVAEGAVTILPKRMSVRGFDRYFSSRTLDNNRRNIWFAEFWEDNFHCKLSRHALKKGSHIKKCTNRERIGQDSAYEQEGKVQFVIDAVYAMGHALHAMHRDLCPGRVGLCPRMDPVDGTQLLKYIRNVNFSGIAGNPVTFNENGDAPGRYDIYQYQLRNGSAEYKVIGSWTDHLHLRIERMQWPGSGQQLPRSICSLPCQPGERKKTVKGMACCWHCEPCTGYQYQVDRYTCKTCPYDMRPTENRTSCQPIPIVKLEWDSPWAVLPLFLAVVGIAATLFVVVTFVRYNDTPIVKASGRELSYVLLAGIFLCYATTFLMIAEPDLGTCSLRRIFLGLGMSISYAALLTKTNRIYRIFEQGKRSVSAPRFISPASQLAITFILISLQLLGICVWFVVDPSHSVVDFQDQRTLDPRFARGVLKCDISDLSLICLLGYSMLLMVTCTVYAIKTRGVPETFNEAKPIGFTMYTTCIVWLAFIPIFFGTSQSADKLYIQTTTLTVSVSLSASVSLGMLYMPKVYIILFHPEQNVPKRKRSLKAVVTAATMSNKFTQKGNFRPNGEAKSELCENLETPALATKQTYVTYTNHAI

[14] = target: T5, Metabotropic glutamate receptor 4; test: Agonist activity at mGlu4 in Wistar rat striatum assessed as decrease in corticostriatal glutamatergic excitatory post-synaptic potential by whole cell patch clamp assay
[15] = target: T1, Metabotropic glutamate receptor 4; test: Agonist activity at mGlu4 (unknown origin) expressed in HEK293 cells coexpressing chimeric Gq/i protein assessed as [3H]inositol phosphate accumulation after 30 mins at 100 uM by scintillation and luminescence counting method; type: functional, cell-based; method in brief: as §3

Structure (SMILES)	Ratio EC50 (Homo sapiens [3])	pEC50 [4]	Ratio EC50 (Homo sapiens [5])	pEC50 [6]	pEC50 [7]	pEC50 [8]	pEC50 [10]	pEC50 [12]	other results
N[C@@H](CCCP(=O)(O)C(O)c1ccc(OCC(=O)O)cc1)C(=O)O (some centres not stated)									Activity [1]: inactive; Activity [2]: inactive
Cc1ccc(C(O)P(=O)(O)CC[C@H](N)C(=O)O)cc1[N+](=O)[O-] (some centres not stated)	1.6	5.48	0.5	< 4.00	5.80	5.25	5.40		Activity [9]: inactive
COc1cc(C(O)P(=O)(O)CCC[C@H](N)C(=O)O)cc([N+](=O)[O-])c1O (some centres not stated)									Activity [1]: inactive; Activity [2]: inactive
N[C@@H](CCP(=O)(O)O)C(=O)O	2.5		2.2	5.62			6.00	3.60	pEC50 [11]: 3.47
N[C@@H](CCP(=O)(O)C(O)c1csc([N+](=O)[O-])c1)C(=O)O (some centres not stated)	3.2	6.72	2	5.44	6.42	6.29			pEC50 [11]: 3.38; pEC50 [13]: 6.49; pEC50 [14]: 5.03
N[C@@H](CCP(=O)(O)C(O)c1cc(O)c(O)c([N+](=O)[O-])c1)C(=O)O (some centres not stated)	1.1	5.37	7.6		4.48	5.27	4.59	< 4.00	
N[C@H](C(=O)O)c1ccc(C(=O)O)c(C(=O)O)c1	0.012	5.49	0.014		7.36	7.64	5.21 to 5.49	4.00 to 4.52	
N[C@@H](CCP(=O)(O)C(O)c1ccccc1C(=O)O)C(=O)O (some centres not stated)									Activity [15]: inactive
N[C@@H](CCP(=O)(O)CCC(=O)O)C(=O)O	1.2	5.23	1.1	4.51	5.19	5.11	5.17	4.05	
N[C@@H](CCP(=O)(O)C(O)c1cccc(C(=O)O)c1)C(=O)O (some centres not stated)	5.8			< 4.00		3.90			
N[C@@]1(C(=O)O)C[C@H](C(=O)O)[C@H](C(=O)O)C1	3			4.96		5.29			pEC50 [11]: 3.55
